# Source: ChEMBL document CHEMBL1926565, “Synthesis, antiproliferative activities and telomerase inhibition evaluation of novel asymmetrical 1,2-disubstituted amidoanthraquinone derivatives” (Eur J Med Chem, 2012)
# What was measured:
# UACC-257 = test: Cytotoxicity against human UACC257 cells assessed as cellular growth at 10 uM; format: functional
# RXF 393 = test: Cytotoxicity against human RXF393 cells assessed as cellular growth at 10 uM; format: functional
# In short: (§1)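 Single-dose screen run by the NCI across its 60-human-tumour-cell-line panel; growth recorded for each cell line.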
# MCF7 = test: Cytotoxicity against human MCF7 cells assessed as cellular growth at 10 uM; format: functional; in short: as §1
# PC-3 = test: Cytotoxicity against human PC3 cells after 48 hrs by SRB assay; format: functional, cell-based; conditions: PC-3, 48 h
# In short: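 PC-3 cells grown in RPMI1640 with 10% FBS at 37 °C, 5% CO₂. Seeded in medium with 5% FBS; after 24 h, one plate fixed with 10% TCA as T₀. Compound or 0.1% DMSO vehicle added for 48 h, then TCA fixation and 0.4% SRB in 1% acetic acid. Dye solubilized in 10 mM Trizma base, absorbance read at 515 nm. IC50 is the concentration giving 50% reduction of the protein gain in controls.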
# K562 [1] = test: Cytotoxicity against human K562 cells assessed as cellular growth at 10 uM; format: functional; in short: as §1
# HT-29 = test: Cytotoxicity against human HT-29 cells assessed as cellular growth at 10 uM; format: functional; in short: as §1
# KM12 [2] = test: Cytotoxicity against human KM12 cells assessed as cellular growth at 10 uM; format: functional; in short: as §1
# SW-620 [3] = test: Cytotoxicity against human SW620 cells assessed as cellular growth at 10 uM; format: functional
# LOX IMVI [4] = test: Cytotoxicity against human LOXIMVI cells assessed as cellular growth at 10 uM; format: functional; in short: as §1
# MDA-MB-435 = test: Cytotoxicity against human MDA-MB-435 cells assessed as cellular growth at 10 uM; format: functional; in short: as §1
# [5] = target: Telomerase reverse transcriptase (Homo sapiens) (UniProt O14746); test: Residual activity of human TERT in H1299 cells at 1 uM after 24 hrs by SEAP reporter gene assay
# Telomerase reverse transcriptase (Homo sapiens), sequence (O14746 whole entry): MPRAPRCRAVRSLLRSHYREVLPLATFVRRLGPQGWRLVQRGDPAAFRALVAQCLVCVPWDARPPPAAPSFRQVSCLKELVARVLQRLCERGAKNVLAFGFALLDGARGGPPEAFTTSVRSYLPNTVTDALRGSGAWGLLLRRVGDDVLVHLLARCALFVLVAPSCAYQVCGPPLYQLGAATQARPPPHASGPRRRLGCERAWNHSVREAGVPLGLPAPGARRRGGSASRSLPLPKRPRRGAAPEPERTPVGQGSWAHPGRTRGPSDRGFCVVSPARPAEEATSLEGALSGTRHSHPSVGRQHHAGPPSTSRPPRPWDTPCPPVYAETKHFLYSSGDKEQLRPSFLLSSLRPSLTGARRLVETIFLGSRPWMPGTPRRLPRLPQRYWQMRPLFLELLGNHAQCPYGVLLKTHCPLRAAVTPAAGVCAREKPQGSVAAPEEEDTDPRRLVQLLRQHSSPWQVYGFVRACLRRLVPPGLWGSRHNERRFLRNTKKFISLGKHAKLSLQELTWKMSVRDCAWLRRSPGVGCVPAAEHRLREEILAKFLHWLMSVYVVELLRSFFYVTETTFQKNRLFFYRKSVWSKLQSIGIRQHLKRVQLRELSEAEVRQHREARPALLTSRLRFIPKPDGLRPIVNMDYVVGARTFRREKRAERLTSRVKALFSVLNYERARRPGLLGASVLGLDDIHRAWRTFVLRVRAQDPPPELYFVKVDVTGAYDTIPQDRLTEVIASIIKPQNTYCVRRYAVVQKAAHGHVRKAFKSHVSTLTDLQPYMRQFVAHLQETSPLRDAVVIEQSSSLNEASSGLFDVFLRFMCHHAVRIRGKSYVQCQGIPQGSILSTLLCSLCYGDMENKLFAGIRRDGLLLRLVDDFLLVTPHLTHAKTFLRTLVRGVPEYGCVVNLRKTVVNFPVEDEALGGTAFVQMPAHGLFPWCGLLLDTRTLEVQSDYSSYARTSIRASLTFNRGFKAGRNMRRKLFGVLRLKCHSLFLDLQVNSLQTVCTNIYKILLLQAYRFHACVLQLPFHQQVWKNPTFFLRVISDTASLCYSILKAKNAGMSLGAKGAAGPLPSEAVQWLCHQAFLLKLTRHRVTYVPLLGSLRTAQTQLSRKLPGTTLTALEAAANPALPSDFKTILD
# [6] = target: Telomerase reverse transcriptase (Homo sapiens) (UniProt O14746); test: Residual activity of human TERT in H1299 cells at 10 uM after 24 hrs by SEAP reporter gene assay
# K562 [7] = test: Anticancer activity against human K562 cells; format: functional
# In short: (§2)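 NCI 60-human-tumour-cell-line panel. Selected analogues were first run at one dose, then some were carried into multi-dose testing. GI50 (50% growth inhibition), TGI (total growth inhibition) and LC50 (50% cell kill) were read as values interpolated where the dose–response curves cross these levels.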
# RPMI-8226 = test: Anticancer activity against human RPMI8226 cells; format: functional; in short: as §2
# EKVX = test: Anticancer activity against human EKVX cells; format: functional; in short: as §2
# HOP-62 = test: Anticancer activity against human HOP62 cells; format: functional; in short: as §2
# HOP-92 = test: Anticancer activity against human HOP92 cells; format: functional; in short: as §2
# NCI-H23 = test: Anticancer activity against human NCI-H23 cells; format: functional; in short: as §2
# NCI-H322M = test: Anticancer activity against human NCI-H322M cells; format: functional; in short: as §2
# NCI-H522 = test: Anticancer activity against human NCI-H522 cells; format: functional; in short: as §2
# COLO 205 = test: Anticancer activity against human COLO205 cells; format: functional; in short: as §2
# HCT-116 = test: Anticancer activity against human HCT116 cells; format: functional; in short: as §2
# HCT-15 = test: Anticancer activity against human HCT15 cells; format: functional; in short: as §2
# KM12 [8] = test: Anticancer activity against human KM12 cells; format: functional; in short: as §2
# SW-620 [9] = test: Anticancer activity against human SW620 cells; format: functional
# SF-268 = test: Anticancer activity against human SF268 cells; format: functional; conditions: read-out: LC50 (the source's name); in short: as §2
# SNB-19 = test: Anticancer activity against human SNB19 cells; format: functional; conditions: read-out: LC50 (the source's name)
# In short: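 Tested by the NCI in its 60-human-tumour-cell-line panel. Dose-response curves were run, and GI₅₀ (50% growth inhibition), TGI (total growth inhibition) and LC₅₀ (50% cell killing) were read as interpolated concentrations where the curves cross those levels.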
# SNB-75 = test: Anticancer activity against human SNB75 cells; format: functional; conditions: read-out: LC50 (the source's name); in short: as §2
# U-251 = test: Anticancer activity against human U251 cells; format: functional
# LOX IMVI [10] = test: Anticancer activity against human LOXIMVI cells; format: functional; in short: as §2
# M14 = test: Anticancer activity against human M14 cells; format: functional; in short: as §2
# SK-MEL-28 = test: Anticancer activity against human SK-MEL-28 cells; format: functional; in short: as §2
# UACC-62 = test: Anticancer activity against human UACC62 cells; format: functional
# IGROV-1 = test: Anticancer activity against human IGROV1 cells; format: functional; in short: as §2
# OVCAR-4 = test: Anticancer activity against human OVCAR4 cells; format: functional; in short: as §2
# OVCAR-5 = test: Anticancer activity against human OVCAR5 cells; format: functional; in short: as §2
# SN12C = test: Anticancer activity against human SN12C cells; format: functional; in short: as §2
# TK-10 = test: Anticancer activity against human TK10 cells; format: functional
# CAKI-1 = test: Anticancer activity against human Caki1 cells; format: functional; in short: as §2
# DU-145 = test: Anticancer activity against human DU145 cells; format: functional; in short: as §2
# MDA-MB-231 = test: Anticancer activity against human MDA-MB-231 cells; format: functional; in short: as §2
# BT-549 = test: Anticancer activity against human BT549 cells; format: functional; in short: as §2
# SR = test: Cytotoxicity against human SR cells assessed as cellular growth at 10 uM; format: functional
# [11] = read-out: LC50 (the source's name)
smiles,measurement,setting,value
Cc1ccc(C(=O)Nc2c(NC(=O)CN3CCCC3)ccc3c2C(=O)c2ccccc2C3=O)cc1,Activity,UACC-257,92.83%
same,Activity,RXF 393,63.8%
same,Activity,MCF7,70.79%
same,IC50,PC-3,17.6 µM
same,Activity,K562 [1],40.86%
same,Activity,HT-29,31.34%
same,Activity,KM12 [2],51.05%
same,Activity,SW-620 [3],82.29%
same,Activity,LOX IMVI [4],80.62%
same,Activity,MDA-MB-435,79.14%
same,residual activity,[5],81%
same,residual activity,[6],59%
Cc1ccc(C(=O)Nc2c(NC(=O)CCl)ccc3c2C(=O)c2ccccc2C3=O)cc1,Activity,MCF7,-79.28%
same,GI50,K562 [7],1.87 µM
same,LC50 (50% net cell kill),K562 [7],> 50 µM
same,TGI,K562 [7],4.04 µM
same,IC50,PC-3,3.87 µM
same,GI50,RPMI-8226,1.35 µM
same,LC50 (50% cell kill),RPMI-8226,> 50 µM
same,TGI,RPMI-8226,> 50 µM
same,GI50,EKVX,1.98 µM
same,TGI,EKVX,14.9 µM
same,CC50,EKVX; [11],> 50 µM
same,GI50,HOP-62,2.97 µM
same,LC50 (50% cell kill),HOP-62,24.4 µM
same,TGI,HOP-62,9.49 µM
same,GI50,HOP-92,9.73 µM
same,LC50 (concentration giving 50% cell kill),HOP-92,> 50 µM
same,TGI,HOP-92,31.7 µM
same,GI50,NCI-H23,1.78 µM
same,LC50 (50% cell kill),NCI-H23,31.4 µM
same,TGI,NCI-H23,8.28 µM
same,GI50,NCI-H322M,3.76 µM
same,LC50 (50% cell kill),NCI-H322M,45.4 µM
same,TGI,NCI-H322M,13.7 µM
same,GI50,NCI-H522,0.88 µM
same,TGI,NCI-H522,2.03 µM
same,GI50,COLO 205,2.95 µM
same,LC50,COLO 205,23.7 µM
same,TGI,COLO 205,9.65 µM
same,GI50,HCT-116,1.05 µM
same,TGI,HCT-116,2.46 µM
same,CC50,HCT-116; [11],9.32 µM
same,LC50,HCT-15,28.4 µM
same,GI50,KM12 [8],5.56 µM
same,LC50,KM12 [8],28.3 µM
same,TGI,KM12 [8],12.6 µM
same,GI50,SW-620 [9],1.87 µM
same,TGI,SW-620 [9],9.31 µM
same,CC50,SW-620 [9]; [11],> 50 µM
same,CC50,SF-268,> 50 µM
same,CC50,SNB-19,27.6 µM
same,CC50,SNB-75,30.5 µM
same,GI50,U-251,1.8 µM
same,TGI,U-251,6.83 µM
same,CC50,U-251; [11],30.2 µM
same,GI50,LOX IMVI [10],0.78 µM
same,TGI,LOX IMVI [10],1.84 µM
same,CC50,LOX IMVI [10]; [11],4.29 µM
same,GI50,M14,4.72 µM
same,TGI,M14,12.4 µM
same,CC50,M14; [11],31.4 µM
same,GI50,SK-MEL-28,7.63 µM
same,TGI,SK-MEL-28,15.2 µM
same,CC50,SK-MEL-28; [11],30.1 µM
same,GI50,UACC-62,9.92 µM
same,TGI,UACC-62,17.9 µM
same,CC50,UACC-62; [11],32.2 µM
same,GI50,IGROV-1,5.6 µM
same,TGI,IGROV-1,17 µM
same,CC50,IGROV-1; [11],> 50 µM
same,GI50,OVCAR-4,5.52 µM
same,TGI,OVCAR-4,12 µM
same,CC50,OVCAR-4; [11],25.9 µM
same,GI50,OVCAR-5,11.3 µM
same,TGI,OVCAR-5,19.2 µM
same,CC50,OVCAR-5; [11],32.7 µM
same,GI50,SN12C,1.22 µM
same,TGI,SN12C,3.66 µM
same,CC50,SN12C; [11],> 50 µM
same,GI50,TK-10,2.34 µM
same,TGI,TK-10,4.94 µM
same,CC50,TK-10; [11],29.2 µM
same,GI50,CAKI-1,6.87 µM
same,TGI,CAKI-1,15.2 µM
same,CC50,CAKI-1; [11],33.7 µM
same,GI50,DU-145,2.69 µM
same,TGI,DU-145,9.07 µM
same,CC50,DU-145; [11],23 µM
same,GI50,MDA-MB-231,6.51 µM
same,TGI,MDA-MB-231,> 50 µM
same,CC50,MDA-MB-231; [11],> 50 µM
same,GI50,BT-549,2.58 µM
same,TGI,BT-549,16.3 µM
same,CC50,BT-549; [11],> 50 µM
same,Activity,SR,-19.84%
same,Activity,HT-29,3.37%
same,Activity,KM12 [2],-19.53%
same,Activity,SW-620 [3],-43.27%
same,Activity,LOX IMVI [4],-57.05%
same,Activity,MDA-MB-435,4.82%
same,residual activity,[5],109%
same,residual activity,[6],0%
